Reference: ChEMBL document CHEMBL1165943, “Design and synthesis of new anticancer pyrimidines with multiple-kinase inhibitory effect” (Bioorg Med Chem, 2010)

Tests used:
[1] = target: High affinity nerve growth factor receptor (Homo sapiens) (UniProt P04629); assay: Inhibition of NTRK1 at 10 uM by HotSpot assay
[2] = target: Epidermal growth factor receptor (Homo sapiens) (UniProt P00533); assay: Inhibition of EGFR at 10 uM by HotSpot assay
[3] = target: Hepatocyte growth factor receptor (Homo sapiens) (UniProt P08581); assay: Inhibition of c-MET at 10 uM by HotSpot assay
[4] = target: Serine/threonine-protein kinase Chk1 (Homo sapiens) (UniProt O14757); assay: Inhibition of CHK1 at 10 uM by HotSpot assay
[5] = target: Proto-oncogene tyrosine-protein kinase ROS (Homo sapiens) (UniProt P08922); assay: Inhibition of ROS at 10 uM by HotSpot assay
[6] = target: Macrophage-stimulating protein receptor (Homo sapiens) (UniProt Q04912); assay: Inhibition of RON at 10 uM by HotSpot assay
[7] = target: Receptor-type tyrosine-protein kinase FLT3 (Homo sapiens) (UniProt P36888); assay: Inhibition of FLT3 at 10 uM by HotSpot assay
[8] = target: Proto-oncogene tyrosine-protein kinase receptor Ret (Homo sapiens) (UniProt P07949); assay: Inhibition of RET at 10 uM by HotSpot assay
[9] = target: Protein kinase C alpha type (Homo sapiens) (UniProt P17252); assay: Inhibition of PKCalpha at 10 uM by HotSpot assay
[10] = target: DNA-dependent protein kinase catalytic subunit (Homo sapiens) (UniProt P78527); assay: Inhibition of DNA-PK at 10 uM by HotSpot assay
[11] = target: Calcium/calmodulin-dependent protein kinase type II subunit beta (Homo sapiens) (UniProt Q13554); assay: Inhibition of CAMK2B at 10 uM by HotSpot assay
[12] = target: Ephrin type-A receptor 1 (Homo sapiens) (UniProt P21709); assay: Inhibition of EPHA1 at 10 uM by HotSpot assay
[13] = target: Mitogen-activated protein kinase 1 (Homo sapiens) (UniProt P28482); assay: Inhibition of MAPK1 at 10 uM by HotSpot assay
[14] = target: Angiopoietin-1 receptor (Homo sapiens) (UniProt Q02763); assay: Inhibition of TIE2 at 10 uM by HotSpot assay
[15] = target: Rho-associated protein kinase 1 (Homo sapiens) (UniProt Q13464); assay: Inhibition of ROCK1 at 10 uM by HotSpot assay
[16] = target: Serine/threonine-protein kinase mTOR (Homo sapiens) (UniProt P42345); assay: Inhibition of mTOR at 10 uM by HotSpot assay
[17] = target: RAC-alpha serine/threonine-protein kinase (Homo sapiens) (UniProt P31749); assay: Inhibition of AKT1 at 10 uM by HotSpot assay
CCRF-CEM [18] = assay: Cytotoxicity against human CCRF-CEM cells assessed as cell growth at 1 uM after 48 hrs by sulforhodamine B assay; assay type: functional; details: read-out: Activity
HCC 2998 [19] = assay: Cytotoxicity against human HCC2998 cells assessed as cell growth at 0.001 uM after 48 hrs by sulforhodamine B assay; assay type: functional; details: HCC 2998, 48 h, read-out: Activity
HOP-92 [20] = assay: Cytotoxicity against human HOP92 cells assessed as cell growth at 1 uM after 48 hrs by sulforhodamine B assay; assay type: functional; details: HOP-92, 48 h, read-out: Activity
MCF7 [21] = assay: Cytotoxicity against human MCF7 cells assessed as cell growth at 10 uM after 48 hrs by sulforhodamine B assay; assay type: functional; details: MCF7, 48 h, read-out: Activity
MCF7 [22] = assay: Cytotoxicity against human MCF7 cells assessed as cell growth at 100 nM after 48 hrs by sulforhodamine B assay; assay type: functional; details: MCF7, 48 h, read-out: Activity
PC-3 [23] = assay: Cytotoxicity against human PC3 cells assessed as cell growth at 10 uM after 48 hrs by sulforhodamine B assay; assay type: functional; details: PC-3, 48 h, read-out: Activity
HOP-92 [24] = assay: Cytotoxicity against human HOP92 cells assessed as cell growth at 0.01 uM after 48 hrs by sulforhodamine B assay; assay type: functional; details: HOP-92, 48 h, read-out: Activity
CCRF-CEM [25] = assay: Cytotoxicity against human CCRF-CEM cells assessed as cell growth at 0.01 uM after 48 hrs by sulforhodamine B assay; assay type: functional; details: read-out: Activity
CCRF-CEM [26] = assay: Cytotoxicity against human CCRF-CEM cells assessed as cell growth at 0.001 uM after 48 hrs by sulforhodamine B assay; assay type: functional; details: read-out: Activity
RXF 393 = assay: Cytotoxicity against human RXF393 cells assessed as cell growth at 0.001 uM after 48 hrs by sulforhodamine B assay; assay type: functional; details: RXF 393, 48 h, read-out: Activity
SR = assay: Cytotoxicity against human SR cells assessed as cell growth at 0.001 uM after 48 hrs by sulforhodamine B assay; assay type: functional; details: read-out: Activity
HOP-92 [27] = assay: Cytotoxicity against human HOP92 cells assessed as cell growth at 10 uM after 48 hrs by sulforhodamine B assay; assay type: functional; details: HOP-92, 48 h, read-out: Activity
HCC 2998 [28] = assay: Growth inhibition of human HCC2998 cells after 48 hrs by sulforhodamine B assay; assay type: functional; details: HCC 2998, 48 h
Procedure, shortened: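 Cells grown in RPMI 1640 with 5% FBS and 2 mM L-glutamine, seeded at 5,000–40,000 cells/well according to doubling time. After 24 h, time-zero plates are TCA-fixed. Five concentrations (10-fold or ½log dilutions, DMSO stocks) are applied for 48 h at 37 °C, 5% CO₂. Cells are TCA-fixed, SRB-stained and read at 515 nm. IC₅₀ is taken from [(Ti−Tz)/(C−Tz)]×100 = 50.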

NCI-H23 = assay: Cytotoxicity against human NCI-H23 cells assessed as cell growth at 100 nM after 48 hrs by sulforhodamine B assay; assay type: functional; details: NCI-H23, 48 h, read-out: Activity
NCI-H226 = assay: Cytotoxicity against human NCI-H226 cells assessed as cell growth at 100 nM after 48 hrs by sulforhodamine B assay; assay type: functional; details: NCI-H226, 48 h, read-out: Activity
MCF7 [29] = assay: Cytotoxicity against human MCF7 cells assessed as cell growth at 0.001 uM after 48 hrs by sulforhodamine B assay; assay type: functional; details: MCF7, 48 h, read-out: Activity
SK-MEL-28 = assay: Cytotoxicity against human SK-MEL-28 cells assessed as cell growth at 1 uM after 48 hrs by sulforhodamine B assay; assay type: functional; details: SK-MEL-28, 48 h, read-out: Activity
PC-3 [30] = assay: Cytotoxicity against human PC3 cells assessed as cell growth at 0.01 uM after 48 hrs by sulforhodamine B assay; assay type: functional; details: PC-3, 48 h, read-out: Activity

Sequence of Mitogen-activated protein kinase 1 (Homo sapiens) (P28482 whole entry): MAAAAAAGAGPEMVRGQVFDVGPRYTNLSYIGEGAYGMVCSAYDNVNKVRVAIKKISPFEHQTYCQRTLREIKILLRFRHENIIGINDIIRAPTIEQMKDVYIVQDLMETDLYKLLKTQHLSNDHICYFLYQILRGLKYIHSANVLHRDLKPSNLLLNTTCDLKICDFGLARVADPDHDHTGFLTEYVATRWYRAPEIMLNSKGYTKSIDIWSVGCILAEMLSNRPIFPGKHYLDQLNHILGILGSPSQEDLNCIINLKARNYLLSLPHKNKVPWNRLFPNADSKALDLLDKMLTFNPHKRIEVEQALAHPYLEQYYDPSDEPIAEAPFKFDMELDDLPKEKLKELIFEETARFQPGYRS
Sequence of Receptor-type tyrosine-protein kinase FLT3 (Homo sapiens) (P36888 whole entry): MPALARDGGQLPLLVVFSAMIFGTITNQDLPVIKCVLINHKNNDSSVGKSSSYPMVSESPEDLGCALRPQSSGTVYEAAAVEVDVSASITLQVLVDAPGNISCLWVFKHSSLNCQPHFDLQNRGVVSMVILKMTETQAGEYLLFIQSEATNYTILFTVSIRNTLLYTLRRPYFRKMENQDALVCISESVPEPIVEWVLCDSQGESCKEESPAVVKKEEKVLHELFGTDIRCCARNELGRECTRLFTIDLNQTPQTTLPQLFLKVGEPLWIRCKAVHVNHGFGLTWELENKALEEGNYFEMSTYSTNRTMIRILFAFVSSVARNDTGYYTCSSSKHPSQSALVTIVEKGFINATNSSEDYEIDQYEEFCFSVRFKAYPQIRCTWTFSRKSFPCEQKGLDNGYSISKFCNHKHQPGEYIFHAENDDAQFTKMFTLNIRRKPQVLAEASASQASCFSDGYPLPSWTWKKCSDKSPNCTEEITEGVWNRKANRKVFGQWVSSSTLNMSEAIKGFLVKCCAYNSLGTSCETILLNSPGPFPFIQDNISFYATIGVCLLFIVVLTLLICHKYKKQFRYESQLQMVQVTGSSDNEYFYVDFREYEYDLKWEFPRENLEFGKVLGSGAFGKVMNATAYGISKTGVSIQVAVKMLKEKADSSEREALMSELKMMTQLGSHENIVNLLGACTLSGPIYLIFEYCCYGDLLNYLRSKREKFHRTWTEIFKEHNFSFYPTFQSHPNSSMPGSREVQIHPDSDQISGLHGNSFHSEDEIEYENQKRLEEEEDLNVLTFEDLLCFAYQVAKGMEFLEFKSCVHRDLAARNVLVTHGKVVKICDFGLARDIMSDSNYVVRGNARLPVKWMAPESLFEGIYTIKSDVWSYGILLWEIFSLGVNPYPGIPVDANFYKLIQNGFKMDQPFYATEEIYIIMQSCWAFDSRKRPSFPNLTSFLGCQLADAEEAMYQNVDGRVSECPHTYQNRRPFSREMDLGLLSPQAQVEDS
Sequence of Epidermal growth factor receptor (Homo sapiens) (P00533 whole entry): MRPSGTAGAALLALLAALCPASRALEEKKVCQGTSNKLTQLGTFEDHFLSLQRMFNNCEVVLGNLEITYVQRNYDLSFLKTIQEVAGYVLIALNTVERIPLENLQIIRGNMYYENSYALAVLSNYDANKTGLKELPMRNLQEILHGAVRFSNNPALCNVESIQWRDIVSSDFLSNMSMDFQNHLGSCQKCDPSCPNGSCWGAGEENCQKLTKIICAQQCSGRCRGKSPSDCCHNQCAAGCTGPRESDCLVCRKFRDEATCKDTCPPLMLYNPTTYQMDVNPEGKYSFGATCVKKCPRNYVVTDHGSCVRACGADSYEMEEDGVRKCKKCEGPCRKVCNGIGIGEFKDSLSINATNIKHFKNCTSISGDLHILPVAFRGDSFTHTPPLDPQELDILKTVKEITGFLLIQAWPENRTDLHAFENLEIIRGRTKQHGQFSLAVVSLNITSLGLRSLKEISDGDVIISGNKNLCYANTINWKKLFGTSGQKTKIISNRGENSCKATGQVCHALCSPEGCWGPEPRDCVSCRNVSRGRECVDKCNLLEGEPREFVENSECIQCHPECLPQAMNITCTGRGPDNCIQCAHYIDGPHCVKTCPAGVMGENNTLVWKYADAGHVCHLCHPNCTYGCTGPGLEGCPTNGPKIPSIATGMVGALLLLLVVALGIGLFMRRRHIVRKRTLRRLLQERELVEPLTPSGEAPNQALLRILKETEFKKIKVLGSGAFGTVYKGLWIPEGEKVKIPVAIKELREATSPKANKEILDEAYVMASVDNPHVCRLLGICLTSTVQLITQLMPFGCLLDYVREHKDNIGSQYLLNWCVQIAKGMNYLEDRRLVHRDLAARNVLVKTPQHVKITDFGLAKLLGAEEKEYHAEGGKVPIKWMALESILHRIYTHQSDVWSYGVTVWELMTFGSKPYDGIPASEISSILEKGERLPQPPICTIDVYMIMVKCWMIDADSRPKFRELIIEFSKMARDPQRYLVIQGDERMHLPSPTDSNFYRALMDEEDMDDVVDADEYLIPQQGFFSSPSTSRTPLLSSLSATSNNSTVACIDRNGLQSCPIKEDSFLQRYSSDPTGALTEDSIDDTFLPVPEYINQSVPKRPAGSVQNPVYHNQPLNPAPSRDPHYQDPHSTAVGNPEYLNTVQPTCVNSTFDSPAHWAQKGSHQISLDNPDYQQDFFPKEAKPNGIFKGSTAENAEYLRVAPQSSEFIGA
Sequence of RAC-alpha serine/threonine-protein kinase (Homo sapiens) (P31749 whole entry): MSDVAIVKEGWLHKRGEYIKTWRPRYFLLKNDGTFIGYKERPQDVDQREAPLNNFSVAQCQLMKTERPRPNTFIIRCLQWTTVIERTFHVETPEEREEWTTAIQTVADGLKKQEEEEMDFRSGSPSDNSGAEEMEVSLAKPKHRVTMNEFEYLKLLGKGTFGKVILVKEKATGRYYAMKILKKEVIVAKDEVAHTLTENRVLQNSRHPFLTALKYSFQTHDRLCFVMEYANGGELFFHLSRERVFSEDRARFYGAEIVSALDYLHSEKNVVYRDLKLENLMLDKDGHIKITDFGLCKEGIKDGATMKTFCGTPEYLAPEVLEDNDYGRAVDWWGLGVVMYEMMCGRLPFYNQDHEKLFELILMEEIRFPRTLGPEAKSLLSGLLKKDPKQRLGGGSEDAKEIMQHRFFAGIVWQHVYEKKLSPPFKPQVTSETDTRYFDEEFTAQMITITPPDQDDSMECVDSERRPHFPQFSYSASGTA
Sequence of Calcium/calmodulin-dependent protein kinase type II subunit beta (Homo sapiens) (Q13554 whole entry): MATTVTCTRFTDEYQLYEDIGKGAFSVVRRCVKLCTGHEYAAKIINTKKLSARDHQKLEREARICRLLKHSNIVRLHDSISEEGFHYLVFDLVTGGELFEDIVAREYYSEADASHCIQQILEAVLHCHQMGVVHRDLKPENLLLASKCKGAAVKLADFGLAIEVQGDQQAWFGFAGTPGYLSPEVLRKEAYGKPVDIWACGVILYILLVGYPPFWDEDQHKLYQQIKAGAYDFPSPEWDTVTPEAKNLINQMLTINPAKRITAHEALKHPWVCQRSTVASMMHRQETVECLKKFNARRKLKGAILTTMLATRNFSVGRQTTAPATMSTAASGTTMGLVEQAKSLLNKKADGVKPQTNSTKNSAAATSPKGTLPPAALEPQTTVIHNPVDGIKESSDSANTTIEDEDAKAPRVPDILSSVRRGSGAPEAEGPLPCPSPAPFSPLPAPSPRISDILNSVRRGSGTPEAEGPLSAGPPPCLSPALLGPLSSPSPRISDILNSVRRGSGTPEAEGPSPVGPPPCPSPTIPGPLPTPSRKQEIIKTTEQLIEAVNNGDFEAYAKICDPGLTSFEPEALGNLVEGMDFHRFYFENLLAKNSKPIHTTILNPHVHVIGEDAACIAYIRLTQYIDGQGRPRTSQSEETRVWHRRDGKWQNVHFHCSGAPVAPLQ
Sequence of Angiopoietin-1 receptor (Homo sapiens) (Q02763 whole entry): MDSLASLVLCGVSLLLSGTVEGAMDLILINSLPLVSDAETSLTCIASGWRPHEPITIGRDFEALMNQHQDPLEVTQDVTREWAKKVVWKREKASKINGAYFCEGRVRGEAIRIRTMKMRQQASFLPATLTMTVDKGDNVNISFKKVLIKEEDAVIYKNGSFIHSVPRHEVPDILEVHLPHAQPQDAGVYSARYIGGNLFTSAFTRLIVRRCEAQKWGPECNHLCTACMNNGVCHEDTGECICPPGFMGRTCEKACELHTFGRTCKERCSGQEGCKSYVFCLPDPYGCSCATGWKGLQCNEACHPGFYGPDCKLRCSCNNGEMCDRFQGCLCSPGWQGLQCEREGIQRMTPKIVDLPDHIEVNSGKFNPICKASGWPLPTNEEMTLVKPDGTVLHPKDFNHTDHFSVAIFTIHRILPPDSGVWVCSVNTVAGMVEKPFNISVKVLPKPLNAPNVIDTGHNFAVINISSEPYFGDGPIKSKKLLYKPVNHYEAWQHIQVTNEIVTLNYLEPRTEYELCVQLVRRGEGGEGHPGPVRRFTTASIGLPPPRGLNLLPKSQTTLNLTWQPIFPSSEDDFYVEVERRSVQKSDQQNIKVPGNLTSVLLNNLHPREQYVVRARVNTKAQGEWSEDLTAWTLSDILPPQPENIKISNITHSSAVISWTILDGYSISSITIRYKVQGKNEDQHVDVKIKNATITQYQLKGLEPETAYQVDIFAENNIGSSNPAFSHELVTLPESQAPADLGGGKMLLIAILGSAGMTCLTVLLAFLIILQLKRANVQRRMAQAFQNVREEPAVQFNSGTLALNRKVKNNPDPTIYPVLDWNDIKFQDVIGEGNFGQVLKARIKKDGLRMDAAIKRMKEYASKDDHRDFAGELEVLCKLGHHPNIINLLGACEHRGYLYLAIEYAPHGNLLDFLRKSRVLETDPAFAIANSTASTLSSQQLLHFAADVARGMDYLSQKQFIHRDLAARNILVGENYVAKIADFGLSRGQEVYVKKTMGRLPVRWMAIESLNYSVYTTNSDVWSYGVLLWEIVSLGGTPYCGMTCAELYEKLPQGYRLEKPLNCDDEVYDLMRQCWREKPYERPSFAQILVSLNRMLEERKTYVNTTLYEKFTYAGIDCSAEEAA

Q: `CC(=O)Nc1cccc(-c2ccc(-c3ccnc(NC(=O)Nc4cc(C(F)(F)F)cc(C(F)(F)F)c4)n3)cn2)c1.Cl` was tested. Which inhibition [1] did it give?
A: < 50%

Q: What about the inhibition [2] of the same molecule?
A: < 50%

Q: What about the inhibition [3] of the same molecule?
A: < 50%

Q: What about the inhibition [4] of the same molecule?
A: < 50%

Q: And the inhibition [5]?
A: < 50%

Q: And the inhibition [6]?
A: < 50%

Q: And the inhibition [7]?
A: 50%

Q: What about the inhibition [8] of the same molecule?
A: < 50%

Q: And the inhibition [9]?
A: < 50%

Q: What about the inhibition [10] of the same molecule?
A: < 50%

Q: And the inhibition [11]?
A: < 50%

Q: And the inhibition [12]?
A: < 50%

Q: What about the inhibition [13] of the same molecule?
A: < 50%

Q: And the inhibition [14]?
A: < 50%

Q: What about the inhibition [15] of the same molecule?
A: < 50%

Q: What about the inhibition [16] of the same molecule?
A: < 50%

Q: And the inhibition [17]?
A: < 50%

Q: `CC(=O)c1ccccc1-c1ccc(-c2ccnc(NC(=O)Nc3cc(N4CCOCC4)cc(C(F)(F)F)c3)n2)cn1` was tested. Which growth at 1 µM (CCRF-CEM [18]) did it give?
A: 93%

Q: And the growth at 0.001 µM (HCC 2998 [19])?
A: 110%

Q: And the growth at 1 µM (HOP-92 [20])?
A: -2%

Q: What about the growth at 10 µM (MCF7 [21]) of the same molecule?
A: 70%

Q: What about the growth at 0.1 µM (MCF7 [22]) of the same molecule?
A: 100%

Q: What about the growth at 10 µM (PC-3 [23]) of the same molecule?
A: 91%

Q: And the growth at 0.01 µM (HOP-92 [24])?
A: 102%

Q: And the growth at 0.01 µM (CCRF-CEM [25])?
A: 102%

Q: What about the growth at 0.001 µM (CCRF-CEM [26]) of the same molecule?
A: 98%

Q: And the growth at 0.001 µM (RXF 393)?
A: 101%

Q: What about the growth at 0.001 µM (SR) of the same molecule?
A: 94%

Q: And the growth at 10 µM (HOP-92 [27])?
A: 20%

Q: What about the GI50 (HCC 2998 [28]) of the same molecule?
A: > 100 µM

Q: What about the TGI (HCC 2998 [28]) of the same molecule?
A: > 100 µM

Q: And the CC50 (HCC 2998 [28]; read-out: LC50 (the source's name))?
A: > 100 µM

Q: And the growth at 0.1 µM (NCI-H23)?
A: 83%

Q: And the growth at 0.1 µM (NCI-H226)?
A: 96%

Q: What about the growth at 0.001 µM (MCF7 [29]) of the same molecule?
A: 94%

Q: What about the growth at 1 µM (SK-MEL-28) of the same molecule?
A: 4%

Q: And the growth at 0.01 µM (PC-3 [30])?
A: 108%
